This is an account of results in ChEMBL document CHEMBL3244290, “N-Alkyl derivatives of (+/-)-alpha-methyldopamine” (J Med Chem, 1979).

Data set [1] concerns Columbidae. Kind of data set: Inhibition of apomorphine-induced pecking in pigeon at 3 umol/kg. Type of data set: functional. An outline of the steps:
(§1)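 Pigeons. Compounds given intramuscularly at up to 4 mg/kg to test induction of pecking. Antagonism of pecking induced by apomorphine (1.62 μM/kg) was also tested, and ED50 values were estimated.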

Data set [2] deals with Rattus norvegicus. Put plainly: Induction of rotation in rat with unilateral denervation of caudate nucleus at 1 mg/kg, sc. In kind it is functional, organism-based. Set-up: dose 1 mg/kg. Summed up:
(§2)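 Rats given a unilateral 6-hydroxydopamine injection into the substantia nigra. Compounds dosed subcutaneously and the rotations they induced were counted. Apomorphine served as the reference.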

The species entered for data set [3] is Felis catus. Put plainly: Inhibition of field stimulation-induced positive chronotrophic response in cat atria. Type of data set: functional. As to conditions: Cardiac atrium.
Data set [4] relates to Canis familiaris. Put plainly: Increase in heart rate in dog at 1 mg/kg, iv by cardiotachometer. The following applies: Canis lupus familiaris. Type of data set: functional, organism-based. On the set-up: dose 1 mg/kg. Summed up: (§3)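 Anaesthetised dog (barbital 200 mg/kg). Compounds given intravenously, highest dose tested 1.0 mg/kg. Blood pressure recorded from the right femoral artery and heart rate by cardiometer. Resting heart rate, blood pressure and positive chronotropic responses were assessed after dosing. Doses calculated as free base.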

The test system of data set [5] is Canis familiaris. Put plainly: Increase in ionotrophic response in dog following field stimulation at 1 mg/kg, iv by cardiotachometer. Type of data set: functional, organism-based. Set-up: dose 1 mg/kg. As to conditions: Canis lupus familiaris. An outline of the steps:
(§4)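 Dog cardioaccelerator nerve preparation under barbital (200 mg/kg) anaesthesia. Compounds given intravenously up to 1.0 mg/kg. Positive chronotropic responses read by cardiometer, with blood pressure taken from the right femoral artery.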

Data set [6] deals with Canis familiaris. Put plainly: Increase in ionotrophic response in iv dosed dog following field stimulation assessed as minimum effective dose by cardiotachometer. In kind it is functional, Canis lupus familiaris. On the set-up: unit not given here. An outline of the steps: as §4
The species named for the next data set is Canis lupus familiaris. Put plainly: Inhibition of electric stimulated dog right cardioaccelerator nerve. Type of data set: functional. An outline of the steps: as §4
For data set [7], the system named is Canis familiaris. Kind of data set: Increase in blood pressure in dog at 0.5 mg/kg, iv by cardiotachometer. In kind it is functional, Canis lupus familiaris. Summed up: as §3
In data set [8] the test system is Canis familiaris. Kind of data set: Increase in resting heart rate in dog at 0.5 mg/kg, iv by cardiotachometer. Type of data set: functional, organism-based. Set-up: dose 0.5 mg/kg. The following applies: Canis lupus familiaris. An outline of the steps: as §3
Data set [9] concerns Rattus norvegicus. Kind of data set: Induction of rotation in rat with unilateral denervation of caudate nucleus at 4 mg/kg, sc. In kind it is functional, organism-based. Set-up: dose 4 mg/kg. Summed up:
as §2

The subject of data set [10] is Canis familiaris. Kind of data set: Toxicity in dog assessed as emesis at 2 mg/kg, sc. Type of data set: organism-based, Canis lupus familiaris. Set-up: dose 2 mg/kg, route subcutaneous. As to conditions: in vivo. Summed up:
(§5)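 Unanaesthetised dogs. For emesis, compound given sc and dogs watched 45 min for an emetic response. For antagonism, compound given sc and apomorphine 100 μg/kg 15 min later.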

Data set [11] concerns Canis familiaris. Kind of data set: Inhibition of apomorphine-induced emesis in dog at 2 mg/kg, sc. Type of data set: functional, organism-based. On the set-up: dose 2 mg/kg. As to conditions: Canis lupus familiaris. An outline of the steps:
as §5

Data set [12] is described as follows: Toxicity in pigeon assessed as pecking. As to conditions: columbidae. Summed up: as §1
Data set [13] is filed under the species Rattus norvegicus. Put plainly: Toxicity in Sprague-Dawley rat assessed as locomotor hyperactivity treated bilateral injection into nucleus accumbens at 50 ug. Type of data set: organism-based. As to conditions: in vivo, other. An outline of the steps:
(§6)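 Male Sprague-Dawley rats (250 ± 25 g) with stereotaxic guide cannulae aimed at the nucleus accumbens. Tested 10–14 days after surgery with a bilateral 1 μL infusion over 60 s; each rat used once and placement checked histologically. Locomotion counted by photocell cage. Stereotypy scored, where 3–4 = biting, gnawing or licking. Pretreatments given ip: α-methyl-p-tyrosine 250 mg/kg 6 h before, or haloperidol 0.1, propranolol 5 or aceperone 2.5 mg/kg 30 min before.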

Data set [14] is filed under the species Rattus norvegicus. Kind of data set: Toxicity in Sprague-Dawley rat assessed as sniffing at 12.5 to 50 ug injection into nucleus accumbens. Type of data set: organism-based. The following applies: in vivo, other. Summed up:
as §6

Data set [15] has as its system Mus musculus. Kind of data set: Toxicity in albino B.K.W mouse assessed as climbing behaviour at 20 to 80 mg/kg, sc. Type of data set: organism-based. On the set-up: dose 20-80 mg/kg, route subcutaneous. As to conditions: in vivo. An outline of the steps: (§7)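 Mice dosed subcutaneously at 20, 40 and 80 mg/kg in 1 mL/kg, doses as free base. Climbing scored as all four paws on the wire, giving a climbing index (% time over 30 min after the first climb) and the maximum time of a single climb. Circling was tested in mice with a unilateral caudate-putamen electrolesion, pre-selected for circling of 7 or more revolutions/2 min in response to apomorphine. Stereotypy was also recorded.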

The test system of data set [16] is Mus musculus. Kind of data set: Toxicity in albino B.K.W mouse assessed as circling behaviour at 20 to 80 mg/kg, sc. Type of data set: organism-based. Set-up: dose 20-80 mg/kg, route subcutaneous. As to conditions: in vivo. An outline of the steps:
as §7

In data set [17] the test system is Mus musculus. Kind of data set: Toxicity in albino B.K.W mouse assessed as stereotyped behaviour at 20 to 80 mg/kg, sc. In kind it is organism-based. On the set-up: dose 20-80 mg/kg, route subcutaneous. The following applies: in vivo. An outline of the steps: as §7
The species entered for data set [18] is Felis catus. Kind of data set: Inhibition of field stimulation-induced positive ionotrophic response in cat atria. In kind it is functional. The following applies: Cardiac atrium.
Data set [19] has as its system Rattus norvegicus. Kind of data set: Induction of rotation in rat with unilateral denervation of caudate nucleus at 0.25 mg/kg, sc. Type of data set: functional, organism-based. On the set-up: dose 0.25 mg/kg. An outline of the steps:
as §2

For data set [20], the system named is Canis familiaris. Kind of data set: Increase in resting heart rate in dog at […], iv by cardiotachometer. The following applies: Canis lupus familiaris. In kind it is functional, organism-based. An outline of the steps: as §3
Data set [21] relates to Canis familiaris. Kind of data set: Increase in blood pressure in dog at 50 ug/kg, iv by cardiotachometer. Type of data set: functional, Canis lupus familiaris. Summed up:
as §3

For data set [22], the system named is Canis familiaris. Kind of data set: Increase in heart rate in dog assessed as beats at 50 ug/kg, iv by cardiotachometer. In kind it is functional, Canis lupus familiaris. Summed up:
as §3

Data set [23] is filed under the species Rattus norvegicus. Kind of data set: Toxicity in Sprague-Dawley rat assessed as biting up to 50 ug injection into nucleus accumbens. The following applies: in vivo, other. Type of data set: organism-based. An outline of the steps:
as §6

Data set [24] is filed under the species Rattus norvegicus. Put plainly: Toxicity in Sprague-Dawley rat assessed as gnawing up to 50 ug injection into nucleus accumbens. Type of data set: organism-based. The following applies: in vivo, other. Summed up:
as §6

The species entered for data set [25] is Rattus norvegicus. Put plainly: Toxicity in Sprague-Dawley rat assessed as licking up to 50 ug injection into nucleus accumbens. In kind it is organism-based. The following applies: in vivo, other. An outline of the steps:
as §6

Data set [26] deals with Canis familiaris. Put plainly: Increase in heart rate in dog assessed as beats at 30 ug/kg, iv by cardiotachometer. Type of data set: functional, Canis lupus familiaris. An outline of the steps: as §3
Data set [27] concerns Canis familiaris. Kind of data set: Increase in blood pressure in dog at 30 ug/kg, iv by cardiotachometer. In kind it is functional, Canis lupus familiaris. Summed up:
as §3

Data set [28] deals with Columbidae. Kind of data set: Inhibition of apomorphine-induced pecking in pigeon. Type of data set: functional. Summed up: as §1

Active and inactive are the calls of the source. The rule behind the calls is not given here.

Regarding `COc1cc(CC(C)N)c(OC)cc1C` (stereo not given), the inhibition entry in the data set on Columbidae [1] was “Active”.
Turning to `C[C@H](N)Cc1ccccc1`, the outcome in the data set with Rattus norvegicus [2] was Active.
`Br.CCCN(CCC)C(C)Cc1ccc(O)c(O)c1` (racemic): the inhibition entry in the data set filed under Felis catus [3], in the data set listed under Canis lupus familiaris and in the data set listed under Felis catus [18] was “inactive” throughout. Further, the result in the data set with Canis familiaris [4] and with Canis familiaris [5] was Active. For the same compound, the MED in the data set with Canis familiaris [6] is 20. The Activity result in the data set on Canis familiaris [7] was “<=10 mmHg”; in the data set with Canis familiaris [10] it was “Non-toxic”; in data set [12], “Non-toxic”; in the data set filed under Rattus norvegicus [13], “Toxic”; in the data set listed under Rattus norvegicus [14], “Toxic”; in the data set on Mus musculus [15], “Non-toxic”. Further, the Activity result in the data set with Mus musculus [16] and with Mus musculus [17] was “Non-toxic” in each case. In addition, the outcome with Canis familiaris [8], in the data set with Rattus norvegicus [9] and in the data set with Canis familiaris [11] was inactive.
As for `CN1CCc2cccc3c2[C@H]1Cc1ccc(O)c(O)c1-3`, the result in the data set on Rattus norvegicus [19] was Active.
`Br.CC(Cc1ccc(O)c(O)c1)N(C)C` (racemic): the inhibition entry in the data set listed under Felis catus [3], in the data set listed under Canis lupus familiaris and in the data set listed under Felis catus [18] was “inactive” each time. In addition, in the data set with Canis familiaris [20], the outcome was Active. In addition, the Activity in the data set with Canis familiaris [21] is reported as 80%; with Canis familiaris [22], 50 bpm; with Canis familiaris [10], “Non-toxic”; in data set [12] it was “Non-toxic”; in the data set filed under Rattus norvegicus [13] it was “Non-toxic”; in the data set filed under Rattus norvegicus [23] it was “Non-toxic”. For the same compound, the Activity entry in the data set filed under Rattus norvegicus [24], in the data set filed under Rattus norvegicus [25], in the data set on Mus musculus [15], with Mus musculus [16] and in the data set with Mus musculus [17] was “Non-toxic” each time. In addition, the outcome in the data set on Canis familiaris [11] was inactive.
For `Br.CC(C)NC(C)Cc1ccc(O)c(O)c1` (racemic), the inhibition entry in the data set filed under Felis catus [3], in the data set filed under Canis lupus familiaris and in the data set listed under Felis catus [18] was “inactive” in each case. The Activity was 23 bpm in the data set on Canis familiaris [26]; “Non-toxic” with Canis familiaris [10]; “Non-toxic” in [12]; “Non-toxic” in the data set listed under Rattus norvegicus [13]; “Non-toxic” in the data set filed under Rattus norvegicus [23]; “Non-toxic” in the data set listed under Rattus norvegicus [24]. The Activity result in the data set filed under Rattus norvegicus [25] is “Non-toxic”; in the data set with Mus musculus [15], “Non-toxic”; in the data set with Mus musculus [16] it was “Non-toxic”; with Mus musculus [17], “Non-toxic”; in the data set on Canis familiaris [27], 40%. For the same compound, in the data set with Canis familiaris [11], the outcome was inactive.
For the compound `Br.CC(C)N(C)C(C)Cc1ccc(O)c(O)c1` (racemic), the inhibition entry in the data set filed under Felis catus [3], in the data set listed under Canis lupus familiaris and in the data set listed under Felis catus [18] was “inactive” each time. For the same compound, the outcome with Canis familiaris [4] and with Canis familiaris [5] was Active. The MED in the data set on Canis familiaris [6] is listed as 20. The Activity result is given as “<=10 mmHg” in the data set on Canis familiaris [7]; “Non-toxic” in the data set with Canis familiaris [10]; “Non-toxic” in [12]; “Non-toxic” in the data set filed under Rattus norvegicus [13]; “Non-toxic” in the data set filed under Rattus norvegicus [23]; “Non-toxic” in the data set filed under Rattus norvegicus [24]. Moreover, the Activity result in the data set filed under Rattus norvegicus [25], with Mus musculus [15], in the data set on Mus musculus [16] and in the data set with Mus musculus [17] was “Non-toxic” each time. Further, the result with Canis familiaris [8] and with Canis familiaris [11] was inactive. The inhibition result in the data set with Columbidae [28] is “Active”.
